Measured values: ChEMBL document CHEMBL5038578, “Design, Synthesis, and Biological Evaluation of Peptidomimetic Aldehydes as Broad-Spectrum Inhibitors against Enterovirus and SARS-CoV-2” (J Med Chem, 2022)

Columns and labels:
[1] = Inhibition of Human enterovirus 71 3C-like protease expressed in Escherichia coli BL21 (DE3) cells using Dacyl-KTSAVLQSGFRKMEEdans as fluorogenic substrate incubated for 10 mins by FRET assay; parameters: species or system Enterovirus A71
Procedure, shortened: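 EV71 3Cpro expressed with N-terminal His-SUMO2 tag, tag cut by SENP2, then purified on Ni-NTA, Q-Sepharose and Superdex200. Enzyme at 5 μM final, preincubated 10 min with serial compound dilutions in 25 mM Tris pH 8.0, 150 mM NaCl, 10% glycerol. Fluorescence read at ex 340/em 490 nm. IC50 (mean ± SD, ≥3 experiments) by nonlinear regression.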

Enterovirus A71 = experiment: Antiviral activity against Human enterovirus 71 BrCr infected in human RD cells assessed as reduction in virus-induced cytopathic effect incubated for 4 days by MTS/PMS assay; type: functional, organism-based; details: Enterovirus A, 96 h
Procedure, shortened: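 RD cells (2.5 × 10^4/well) adhered overnight, then infected with EV71 BrCr and given serial compound dilutions. Incubated 4 days, until full CPE in virus controls. Viability by MTS/PMS, absorbance at 498 nm after 1–2 h at 37 °C. Normalised to infected and uninfected untreated controls; EC50 by curve fitting.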

[2] = Cytotoxicity against human RD cells assessed as reduction in cell viability measured after 4 days by MTS/PMS assay; type: toxicity, cell-based; details: time 4 day
[3] = Inhibition of SARS-CoV2 3C-like protease expressed in Escherichia coli BL21 (DE3) cells using Mca-AVLQSGFR-Lys(Dnp)-Lys-NH2 as fluorogenic substrate incubated for 10 mins by FRET assay; parameters: species or system Severe acute respiratory syndrome coronavirus 2
SARS-CoV-2 = experiment: Antiviral activity against SARS Cov-2 infected in Vero E6 cells assessed as reduction in viral RNA replication measured 24 hrs post infection by qRT-PCR analysis; type: functional, organism-based; details: Severe acute respiratory syndrome coronavirus 2, Vero C1008, 24 h
[4] = Cytotoxicity against African green monkey Vero E6 cells assessed as reduction in cell viability incubated for 24 hrs by CCK8 assay; type: toxicity, cell-based, Vero C1008; details: chlorocebus sabaeus
Procedure, shortened: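 Vero E6 cells (2 × 10^4/well) exposed to graded compound concentrations for 24 h. Relative surviving cell number measured by CCK-8.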

rhinovirus A2 = experiment: Antiviral activity against wild type Rhinovirus-A02 infected in HeLa cells assessed as reduction in virus-induced cytopathic effect incubated for 3 days by MTS/PMS assay; type: functional, cell-based; details: Rhinovirus A, 72 h
rhinovirus B14 = experiment: Antiviral activity against wild type Human rhinovirus B14 infected in HeLa cells assessed as reduction in virus-induced cytopathic effect incubated for 3 days by MTS/PMS assay; type: functional, organism-based; details: Rhinovirus B, 72 h
enterovirus D68 = experiment: Antiviral activity against Human enterovirus 68 infected in HeLa cells assessed as reduction in virus-induced cytopathic effect incubated for 4 days by MTS/PMS assay; type: functional, organism-based; details: Enterovirus D, 96 h
Coxsackievirus A21 = experiment: Antiviral activity against Human coxsackievirus A21 infected in HeLa cells assessed as reduction in virus-induced cytopathic effect incubated for 3 days by MTS/PMS assay; type: functional, organism-based; details: Enterovirus C, 72 h
Coxsackievirus B3 = experiment: Antiviral activity against Human coxsackievirus B3 infected in Vero cells assessed as reduction in plaque formation treated 2 hrs post viral infection and measured 3 to 4 days post-infection by Giemsa staining based plaque reduction assay; type: functional, organism-based; details: Enterovirus B

| SMILES | IC50 [1] [µM] | EC50 (Enterovirus A71) [µM] | CC50 at 96 h [2] [µM] | IC50 [3] [µM] | EC50 (SARS-CoV-2) [µM] | CC50 at 24 h [4] [µM] | EC50 (rhinovirus A2) [µM] | EC50 (rhinovirus B14) [µM] | EC50 (enterovirus D68) [µM] | EC50 (Coxsackievirus A21) [µM] | EC50 (Coxsackievirus B3) [µM] |
| --- | --- | --- | --- | --- | --- | --- | --- | --- | --- | --- | --- |
| O=C[C@H](C[C@@H]1CCNC1=O)NC(=O)[C@H](Cc1ccccc1)NC(=O)c1ccc2[nH]ccc2c1 | 3.83 | 0.69 | > 100 |  |  |  |  |  |  |  |  |
| O=C[C@H](C[C@@H]1CCNC1=O)NC(=O)[C@H](Cc1ccccc1)NC(=O)c1cc2ccccc2o1 | 2.44 | 0.093 | > 100 | 0.08 | 0.49 | > 1000 |  |  |  |  |  |
| CC(C)[C@H](NC(=O)c1cc2ccccc2o1)C(=O)N[C@@H](Cc1ccccc1)C(=O)N[C@H](C=O)C[C@@H]1CCNC1=O | 2.43 | 0.096 | > 100 | 0.067 | 5.62 | > 1000 |  |  |  |  |  |
| O=C(/C=C/c1ccccc1)N[C@@H](Cc1ccccc1)C(=O)N[C@H](/C=C/C(=O)OCc1ccccc1)C[C@@H]1CCNC1=O | 2.06 | 3.1 | > 100 |  |  |  |  |  |  |  |  |
| O=C[C@H](C[C@@H]1CCNC1=O)NC(=O)[C@H](Cc1ccccc1)NC(=O)c1ccc2c(c1)OCO2 | 1.47 | 0.22 | > 100 | 0.078 | 1.35 | > 1000 |  |  |  |  |  |
| CCOC(=O)/C=C/[C@H](C[C@@H]1CCNC1=O)NC(=O)[C@H](Cc1ccc(F)cc1)NC(=O)[C@@H](NC(=O)c1cc(C)on1)C(C)C | 1.89 | 0.011 | > 100 |  |  |  |  |  |  |  |  |
| COC(=O)/C=C/[C@H](C[C@@H]1CCNC1=O)NC(=O)[C@H](Cc1ccccc1)NC(=O)/C=C/c1ccccc1 | 1.73 | 1.21 | > 100 |  |  |  | 1.68 | 1.65 | 0.1 | 3.62 | 77.7 |
| O=C[C@H](C[C@@H]1CCNC1=O)NC(=O)[C@H](Cc1ccccc1)NC(=O)c1cccc2c1OCCO2 | 3.01 | 0.77 | > 100 | 0.097 | 8.21 | > 1000 |  |  |  |  |  |
| O=C[C@H](C[C@@H]1CCNC1=O)NC(=O)[C@H](Cc1ccccc1)NC(=O)c1cn2cc(Br)ccc2n1 | 1.62 | 0.36 | > 100 |  |  |  |  |  |  |  |  |
| CC(C)[C@H](NC(=O)c1ccc2c(c1)OCCO2)C(=O)N[C@@H](Cc1ccccc1)C(=O)N[C@H](C=O)C[C@@H]1CCNC1=O | 4.04 | 0.44 | > 100 |  |  |  |  |  |  |  |  |
| O=C[C@H](C[C@@H]1CCNC1=O)NC(=O)[C@H](Cc1ccccc1)NC(=O)c1cncc(F)c1 | 2.02 | 0.47 | > 100 |  |  |  |  |  |  |  |  |
| O=C[C@H](C[C@@H]1CCNC1=O)NC(=O)[C@H](Cc1ccccc1)NC(=O)c1ccc2occc2c1 | 2.37 | 0.29 | > 100 | 0.059 | 0.76 | > 1000 |  |  |  |  |  |
| O=C[C@H](C[C@@H]1CCNC1=O)NC(=O)[C@H](Cc1ccccc1)NC(=O)C1=Cc2cc(Cl)ccc2OC1 | 4.34 | 0.07 | 16.4 | 0.12 | 0.25 | 299 |  |  |  |  |  |
| O=C[C@H](C[C@@H]1CCNC1=O)NC(=O)[C@H](Cc1ccccc1)NC(=O)/C=C/c1ccccc1 | 4.57 | 0.1 | > 100 |  |  |  | 6.6 | 1.19 | 0.08 | 1.73 | 15.9 |
| Cc1nc2ccccc2nc1C(=O)N[C@@H](Cc1ccccc1)C(=O)N[C@H](C=O)C[C@@H]1CCNC1=O | 3.04 | 0.37 | > 100 | 0.065 | 0.44 | 603 |  |  |  |  |  |
| O=C[C@H](C[C@@H]1CCNC1=O)NC(=O)[C@H](Cc1ccccc1)NC(=O)c1cnc2ccccc2n1 | 3.6 | 0.14 | > 100 |  |  |  |  |  |  |  |  |
| CC(C)[C@H](NC(=O)c1cc2ccccc2[nH]1)C(=O)N[C@@H](Cc1ccccc1)C(=O)N[C@H](C=O)C[C@@H]1CCNC1=O | 4.16 | 0.12 | 72.5 | 0.068 | 4.22 | > 1000 | 1.02 | 0.98 | 0.26 | 0.51 | 9.15 |
| O=C[C@H](C[C@@H]1CCNC1=O)NC(=O)[C@H](Cc1ccccc1)NC(=O)c1ccc2ccc(Br)cc2n1 | 3.22 | 0.094 | 46.2 | 0.24 | 0.35 | 823 |  |  |  |  |  |
| O=C[C@H](C[C@@H]1CCNC1=O)NC(=O)[C@H](Cc1ccccc1)NC(=O)c1ccc2ccccc2n1 | 13 | 0.12 | > 100 | 0.14 | 0.43 | 627 |  |  |  |  |  |
| Cc1cc(C(=O)N[C@@H](Cc2ccccc2)C(=O)N[C@H](C=O)C[C@@H]2CCNC2=O)no1 | 2.09 | 0.32 | > 100 |  |  |  |  |  |  |  |  |
| Cc1cc(C(=O)N[C@H](C(=O)N[C@@H](Cc2ccccc2)C(=O)N[C@H](C=O)C[C@@H]2CCNC2=O)C(C)C)no1 | 6.73 | 0.09 | > 100 | 0.067 | > 2 | > 1000 |  |  |  |  |  |
| O=C[C@H](C[C@@H]1CCNC1=O)NC(=O)[C@H](Cc1ccccc1)NC(=O)c1ccc2c(c1)OCCO2 | 2.21 | 0.3 | > 100 |  |  |  |  |  |  |  |  |
